Data: publication PMC6661244 (Investigative Radiology, 2019)
“Also recorded” adds a separate entry of the source.

How the values were obtained:
[1] = format: physicochemical; settings: 2.5 mM GBCA and ZnCl2, phosphate buffer pH 7, 335 mM, 37°C, 0.47 T, up to 5 days
Viscosity = format: physicochemical; settings: 0.5 M
In short: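 Cone-and-plate rotational rheometry (60 mm, 2° cone) on a 0.5 M solution at 37°C. Shear rate was recorded at applied stresses of 1–5 Pa, and viscosity was taken from the slope of stress versus shear rate.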

[2] = tested on: hepatic colorectal metastases; settings: rats, 0.1 mmol Gd/kg intravenously, 9.4 T, compared with gadobutrol; cited from earlier work
[3] = Nuclear magnetic relaxation dispersion; format: physicochemical
[4] = Metabolism: HPLC analysis of plasma and urine samples; format: in vivo; settings: Beagle dogs, 0.2 mmol Gd/kg IV
In short: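 Urine and plasma from Beagle dogs given a 153Gd-labelled test compound (0.2 mmol Gd/kg IV) were analysed by radio-HPLC. Separation used a C18 column at 4°C, with detection by a flow scintillation analyser.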

Osmolality = format: physicochemical; settings: 0.5-M solution; Guerbet measurements
In short: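 Vapour-pressure osmometry on a 0.5 M solution, triplicate readings. The osmometer was calibrated before each use with 100, 290 and 1000 mOsm/kg H2O standards.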

| r1(t)/r1(t0) ratio over time in the presence of Zn^2+ and phosphate [1] | Viscosity at 37°C (Viscosity) [mPa·s] | Relaxivity r1 at 37°C ([3]; 3 T, in human serum, extrapolated from NMRD profiles) [mM⁻¹ s⁻¹] | r1 relaxivity (NMRD profile) ([3]; 300 MHz, ie, 7 T field, water, 37°C) [mM⁻¹ s⁻¹] | Osmolality at 37°C at marketed concentration (Osmolality) [mOsm/kg H2O] | SMILES | Lesion enhancement [2] | Metabolites in plasma and urine samples (HPLC) [4] |
| --- | --- | --- | --- | --- | --- | --- | --- |
| remained constant | – | – | – | – | CNC[C@H](O)[C@@H](O)[C@H](O)[C@H](O)CO.O=C([O-])CN1CCN(CC(=O)[O-])CCN(CC(=O)O)CCN(CC(=O)[O-])CC1.[Gd+3] [Gadoterate (Meglumine Salt), reference compound] | – | – |
| remained constant | 7.6 | 11.6 | 10.68 | 843 | O=C(CCC(C(=O)[O-])N1CCN(C(CCC(=O)NCC(O)CO)C(=O)[O-])Cc2cccc(n2)CN(C(CCC(=O)NCC(O)CO)C(=O)[O-])CC1)NCC(O)CO.[Gd+3] (centres unmarked) [Gadopiclenol, gadolinium chelate of 2,2′,2″-(3,6,9-triaza-1(2,6)-pyridinacyclodecaphane-3,6,9-triyl)tris(5-((2,3-dihydroxypropyl)amino)-5-oxopentanoic acid)] | significantly better lesions enhancement | No metabolites were found; also recorded: only unchanged gadopiclenol |
